In ChEMBL document CHEMBL1914407, “New dammarane-type glucosides as potential activators of AMP-activated protein kinase (AMPK) from Gynostemma pentaphyllum” (Bioorg Med Chem, 2011):
The source made the active and inactive calls.

Columns and labels:
L6 [1] = assay: Increase in beta-oxidation in rat L6 cells assessed as tritiated water production at 12 uM by scintillation counter method; type: functional, cell-based
How it was run: (§1)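 Fatty acid β-oxidation measured in differentiated L6 myotubes treated with compound, using DMSO as vehicle control. 3H2O formed was quantified in a scintillation counter.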

L6 [2] = assay: Induction of AMPK-alpha phosphorylation at thr172 in rat L6 cells at 12 uM by Western blot analysis in presence of 10 uM of AMPK inhibitor; type: cell-based
How it was run: (§2)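 L6 myotubes pretreated 10 min with the AMPK inhibitor compound C (10 µM), then exposed to compound for 2 h (DMSO vehicle). Lysates immunoblotted for phospho-AMPKα1/2 (Thr172) and total AMPK.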

L6 [3] = assay: Increase in AMPK alpha-mediated GLUT4 translocation into plasma membrane in rat L6 cells assessed as [3H]2-deoxy-glucose uptake after 2 hrs by scintillation counting relative to control; type: cell-based
How it was run: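 2-Deoxy-[3H]D-glucose added for 10 min, then three ice-cold 0.9% NaCl washes. Cytochalasin B (10 µM) blank subtracted. Cells collected in 0.05 N NaOH and counted by scintillation. Expressed as pmol 2-DG/min/mg protein or fold over control. Mean ± S.D. of three experiments.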

L6 [4] = assay: Induction of AMPK-alpha phosphorylation at thr172 in rat L6 cells after 2 hrs by Western blot analysis; type: cell-based
How it was run: (§3)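 Differentiated L6 myotubes treated 2 h with a range of compound concentrations (DMSO vehicle), then lysed in pH 8.0 Tris buffer containing NP-40, EDTA, DTT, PMSF, orthovanadate, NaF and protease inhibitors. Immunoblotted for phospho-AMPKα1/2 (Thr172), total AMPK, phospho-ACC (Ser79) and total ACC.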

L6 [5] = assay: Induction of AMPK alpha-mediated ACC phosphorylation at ser79 in rat L6 cells after 2 hrs by Western blot analysis; type: cell-based; how it was run: as §3
L6 [6] = assay: Induction of AMPK-alpha phosphorylation at thr172 in rat L6 cells at 150 uM by Western blot analysis in presence of 10 uM of AMPK inhibitor; type: cell-based; how it was run: as §2
L6 [7] = assay: Increase in beta-oxidation in rat L6 cells assessed as tritiated water production at 150 uM by scintillation counting; type: functional, cell-based; how it was run: as §1

Measured: Activity

C=C(CCC=C(C)C)[C@H]1CC[C@]2(C)[C@@H]1[C@H](O)C[C@@H]1[C@@]3(C)C[C@@H](O)[C@H](O[C@@H]4O[C@H](CO)[C@@H](O)[C@H](O)[C@H]4O[C@@H]4O[C@H](CO)[C@@H](O)[C@H](O)[C@H]4O)C(C)(C)[C@@H]3CC[C@]12C
active: L6 [1] | L6 [2] | L6 [3] Dose-dependent effect | L6 [4] Dose-dependent effect | L6 [5] Dose-dependent effect

CC(C)=CC/C=C(\C)[C@H]1CC[C@]2(C)[C@@H]1[C@H](O)C[C@@H]1[C@@]3(C)C[C@@H](O)[C@H](O[C@@H]4O[C@H](CO)[C@@H](O)[C@H](O)[C@H]4O[C@@H]4O[C@H](CO)[C@@H](O)[C@H](O)[C@H]4O)C(C)(C)[C@@H]3CC[C@]12C
active: L6 [6] | L6 [7] | L6 [3] Dose-dependent effect | L6 [4] Dose-dependent effect | L6 [5] Dose-dependent effect
